{
  "source": "ChEMBL document CHEMBL3108739",
  "about": "“Activation and inhibition of thermosensitive TRP channels by voacangine, an alkaloid present in Voacanga africana, an African tree” (J Nat Prod, 2014)",
  "key": {"[1]": {"target": "T1, Transient receptor potential cation channel subfamily V member 2 (Homo sapiens) (UniProt Q9Y5S1)", "T1 sequence (whole entry)": "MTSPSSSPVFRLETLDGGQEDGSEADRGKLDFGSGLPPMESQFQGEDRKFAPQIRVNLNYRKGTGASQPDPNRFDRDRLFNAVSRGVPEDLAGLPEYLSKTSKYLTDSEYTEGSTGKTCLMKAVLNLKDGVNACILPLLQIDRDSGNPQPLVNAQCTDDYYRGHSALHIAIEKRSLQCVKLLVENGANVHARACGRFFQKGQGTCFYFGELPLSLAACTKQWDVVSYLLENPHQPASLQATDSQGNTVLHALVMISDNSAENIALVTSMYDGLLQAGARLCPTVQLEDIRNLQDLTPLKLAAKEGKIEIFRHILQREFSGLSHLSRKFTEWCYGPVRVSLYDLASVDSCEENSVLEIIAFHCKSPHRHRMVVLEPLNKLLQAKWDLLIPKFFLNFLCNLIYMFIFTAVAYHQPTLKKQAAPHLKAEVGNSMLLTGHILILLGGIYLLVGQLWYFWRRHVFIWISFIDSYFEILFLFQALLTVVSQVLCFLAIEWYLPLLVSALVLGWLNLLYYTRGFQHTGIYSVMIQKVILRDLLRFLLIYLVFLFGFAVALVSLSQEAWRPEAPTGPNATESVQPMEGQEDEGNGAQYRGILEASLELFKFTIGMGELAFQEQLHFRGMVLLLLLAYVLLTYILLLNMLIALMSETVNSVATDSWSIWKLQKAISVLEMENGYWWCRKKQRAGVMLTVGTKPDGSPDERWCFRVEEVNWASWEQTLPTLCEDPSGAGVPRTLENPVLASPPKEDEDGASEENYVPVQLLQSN", "experiment": "Antagonist activity at human TRPV2 expressed in HEK293T cells assessed as LPC-induced intracellular Ca2+ influx at 100 uM by Fluo-4 AM staining-based fluorescence analysis", "type": "cell-based", "conditions": "HEK-293T", "summary_of_the_method": "(§1)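 hTRPV2 transiently transfected into HEK293T, seeded 6 h after transfection and used 18 h later. Fluo-4 loading in probenecid-free buffer, 37 °C. Agonist 30 and 40 μM LPC; ruthenium red 5 μM as reference blocker; 100 μM compound given alone or pretreated 3 min. Read-out ΔF/F0 (%).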"}, "[2]": {"target": "Transient receptor potential cation channel subfamily V member 1 (Homo sapiens, UniProt Q8NER1)", "sequence (Q8NER1 whole entry)": "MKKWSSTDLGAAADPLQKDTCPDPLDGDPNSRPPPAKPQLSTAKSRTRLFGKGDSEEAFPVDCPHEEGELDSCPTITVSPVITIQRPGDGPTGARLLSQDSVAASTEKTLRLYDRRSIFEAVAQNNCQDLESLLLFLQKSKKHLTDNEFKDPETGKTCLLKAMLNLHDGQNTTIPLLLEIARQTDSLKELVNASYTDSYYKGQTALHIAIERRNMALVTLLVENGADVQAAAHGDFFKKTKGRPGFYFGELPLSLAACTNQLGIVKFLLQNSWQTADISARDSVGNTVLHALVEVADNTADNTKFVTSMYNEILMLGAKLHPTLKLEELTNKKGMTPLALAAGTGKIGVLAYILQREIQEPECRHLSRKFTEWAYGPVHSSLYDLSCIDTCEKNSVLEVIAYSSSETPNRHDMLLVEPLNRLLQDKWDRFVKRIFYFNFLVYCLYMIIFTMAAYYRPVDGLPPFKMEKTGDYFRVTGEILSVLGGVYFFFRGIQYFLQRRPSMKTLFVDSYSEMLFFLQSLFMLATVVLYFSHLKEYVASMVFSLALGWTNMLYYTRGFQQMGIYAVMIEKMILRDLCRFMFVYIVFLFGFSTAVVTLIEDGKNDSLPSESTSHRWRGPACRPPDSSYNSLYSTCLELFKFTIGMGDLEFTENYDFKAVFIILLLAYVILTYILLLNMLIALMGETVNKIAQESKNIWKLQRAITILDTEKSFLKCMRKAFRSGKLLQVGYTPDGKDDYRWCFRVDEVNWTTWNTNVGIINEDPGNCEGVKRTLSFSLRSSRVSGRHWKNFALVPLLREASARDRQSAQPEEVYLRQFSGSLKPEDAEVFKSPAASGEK", "experiment": "Agonist activity at human brain TRPV1 expressed in HEK293T cells assessed as intracellular Ca2+ influx at 100 uM by Fluo-4 AM staining-based fluorescence analysis", "type": "cell-based", "conditions": "HEK-293T", "summary_of_the_method": "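Stable hTRPV1 in HEK293T (G418 selected), Fluo-4 loaded, 37 °C. 100 μM compound alone, or pretreated 3 min before 0.01 μM capsaicin; 10 μM BCTC reference. Data as % of 10 μM capsaicin.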"}, "[3]": {"target": "Transient receptor potential cation channel subfamily M member 8 (Mus musculus) (UniProt Q8R4D5)", "sequence (Q8R4D5 whole entry)": "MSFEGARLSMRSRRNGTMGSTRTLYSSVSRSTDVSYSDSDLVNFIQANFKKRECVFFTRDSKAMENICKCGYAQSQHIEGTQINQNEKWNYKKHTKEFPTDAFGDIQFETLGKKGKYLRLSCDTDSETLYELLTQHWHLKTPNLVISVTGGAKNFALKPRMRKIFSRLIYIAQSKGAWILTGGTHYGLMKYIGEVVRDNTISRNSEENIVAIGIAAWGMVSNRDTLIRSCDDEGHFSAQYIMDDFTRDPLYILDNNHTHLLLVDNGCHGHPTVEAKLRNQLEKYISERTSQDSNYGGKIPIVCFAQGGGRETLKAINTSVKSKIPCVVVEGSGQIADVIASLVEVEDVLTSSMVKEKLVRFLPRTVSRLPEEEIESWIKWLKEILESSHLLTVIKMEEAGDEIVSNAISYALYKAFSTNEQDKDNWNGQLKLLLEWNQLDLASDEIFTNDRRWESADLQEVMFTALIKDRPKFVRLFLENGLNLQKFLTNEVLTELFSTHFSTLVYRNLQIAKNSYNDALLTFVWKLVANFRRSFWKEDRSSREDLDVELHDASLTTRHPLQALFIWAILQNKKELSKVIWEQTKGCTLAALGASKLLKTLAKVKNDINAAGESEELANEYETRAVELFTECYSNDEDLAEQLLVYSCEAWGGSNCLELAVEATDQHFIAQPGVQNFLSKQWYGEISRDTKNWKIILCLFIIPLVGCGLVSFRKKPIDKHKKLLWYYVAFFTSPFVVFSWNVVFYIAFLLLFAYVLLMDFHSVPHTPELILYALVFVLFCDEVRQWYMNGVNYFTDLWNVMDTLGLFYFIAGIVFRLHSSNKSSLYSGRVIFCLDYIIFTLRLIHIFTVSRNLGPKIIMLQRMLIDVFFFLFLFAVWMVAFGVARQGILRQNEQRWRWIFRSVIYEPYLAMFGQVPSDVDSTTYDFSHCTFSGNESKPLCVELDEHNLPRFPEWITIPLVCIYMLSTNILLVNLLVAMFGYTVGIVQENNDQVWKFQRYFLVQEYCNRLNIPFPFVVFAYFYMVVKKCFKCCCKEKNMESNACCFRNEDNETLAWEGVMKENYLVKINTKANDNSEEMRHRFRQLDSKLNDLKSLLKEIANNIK", "conditions": "Dorsal root ganglion, HEK T-REx, 100 uM"}, "[4]": {"target": "T2, Transient receptor potential cation channel subfamily V member 3 (Homo sapiens) (UniProt Q8NET8)", "T2 sequence (whole entry)": "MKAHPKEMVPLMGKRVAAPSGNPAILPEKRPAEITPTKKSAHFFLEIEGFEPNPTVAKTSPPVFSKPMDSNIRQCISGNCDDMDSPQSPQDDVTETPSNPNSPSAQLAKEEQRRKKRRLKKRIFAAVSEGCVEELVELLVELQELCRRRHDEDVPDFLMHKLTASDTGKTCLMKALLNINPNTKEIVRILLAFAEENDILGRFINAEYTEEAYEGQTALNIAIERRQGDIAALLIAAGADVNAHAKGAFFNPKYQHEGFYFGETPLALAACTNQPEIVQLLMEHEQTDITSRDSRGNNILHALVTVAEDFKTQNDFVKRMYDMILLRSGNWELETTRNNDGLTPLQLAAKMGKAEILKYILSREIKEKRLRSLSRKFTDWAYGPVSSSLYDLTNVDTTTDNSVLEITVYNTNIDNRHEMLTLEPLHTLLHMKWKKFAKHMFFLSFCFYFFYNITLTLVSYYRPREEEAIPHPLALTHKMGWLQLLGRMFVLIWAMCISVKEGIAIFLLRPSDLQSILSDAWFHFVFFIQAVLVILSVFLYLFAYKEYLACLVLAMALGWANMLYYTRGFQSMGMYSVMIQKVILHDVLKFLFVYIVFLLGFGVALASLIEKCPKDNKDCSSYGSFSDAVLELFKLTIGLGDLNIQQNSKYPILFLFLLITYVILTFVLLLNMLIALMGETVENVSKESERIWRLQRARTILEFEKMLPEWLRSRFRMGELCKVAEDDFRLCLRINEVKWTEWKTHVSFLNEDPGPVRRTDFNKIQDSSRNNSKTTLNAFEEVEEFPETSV", "experiment": "Agonist activity at human TRPV3 expressed in HEK293T cells assessed as intracellular Ca2+ influx at 100 uM by Fluo-4 AM staining-based fluorescence analysis", "type": "cell-based", "conditions": "HEK-293T", "summary_of_the_method": "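hTRPV3 transiently expressed in HEK293T; loading and assay at 25 °C, Fluo-4 with probenecid buffer pH 7.4. Agonist 100 and 300 μM menthol, 5 μM ruthenium red as reference; 100 μM compound alone or pretreated 3 min. Data as % of 1000 μM menthol.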"}, "[5]": {"target": "T3, Transient receptor potential cation channel subfamily A member 1 (Homo sapiens, UniProt O75762)", "T3 sequence (O75762 whole entry)": "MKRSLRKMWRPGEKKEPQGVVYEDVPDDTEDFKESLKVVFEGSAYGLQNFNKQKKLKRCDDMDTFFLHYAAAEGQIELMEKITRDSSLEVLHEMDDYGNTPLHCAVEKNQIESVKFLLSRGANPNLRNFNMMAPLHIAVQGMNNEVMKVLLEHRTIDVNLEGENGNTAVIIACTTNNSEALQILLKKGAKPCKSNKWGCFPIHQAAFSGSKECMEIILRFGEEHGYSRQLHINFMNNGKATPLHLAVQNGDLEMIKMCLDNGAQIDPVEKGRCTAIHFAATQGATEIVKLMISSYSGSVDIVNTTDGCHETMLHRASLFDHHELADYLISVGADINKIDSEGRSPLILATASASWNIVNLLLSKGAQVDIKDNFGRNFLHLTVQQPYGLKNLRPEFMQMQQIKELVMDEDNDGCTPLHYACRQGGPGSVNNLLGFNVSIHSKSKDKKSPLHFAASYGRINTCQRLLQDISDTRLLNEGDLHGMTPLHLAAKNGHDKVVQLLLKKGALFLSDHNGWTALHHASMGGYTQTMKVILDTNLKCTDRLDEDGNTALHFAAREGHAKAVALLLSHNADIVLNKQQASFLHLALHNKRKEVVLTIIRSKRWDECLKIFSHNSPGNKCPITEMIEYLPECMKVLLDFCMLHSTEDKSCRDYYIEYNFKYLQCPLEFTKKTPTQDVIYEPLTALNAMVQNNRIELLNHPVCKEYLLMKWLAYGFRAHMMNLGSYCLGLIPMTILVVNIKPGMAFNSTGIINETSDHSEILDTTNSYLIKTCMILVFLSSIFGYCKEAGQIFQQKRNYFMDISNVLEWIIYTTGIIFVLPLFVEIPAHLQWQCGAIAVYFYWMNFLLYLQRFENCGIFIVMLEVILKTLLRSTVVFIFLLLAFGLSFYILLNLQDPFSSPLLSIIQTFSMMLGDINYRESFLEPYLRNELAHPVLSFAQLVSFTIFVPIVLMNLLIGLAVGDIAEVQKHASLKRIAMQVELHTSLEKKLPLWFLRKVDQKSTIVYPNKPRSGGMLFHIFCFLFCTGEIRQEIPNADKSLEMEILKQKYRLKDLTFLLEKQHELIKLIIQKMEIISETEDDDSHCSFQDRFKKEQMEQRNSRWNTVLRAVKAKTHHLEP", "experiment": "Agonist activity at TRPA1 isolated from human W138 cells expressed in HEK293T cells assessed as intracellular Ca2+ influx at 100 uM by Fluo-4 AM staining-based fluorescence analysis in presence of antagonist HC-030031", "type": "cell-based", "summary_of_the_method": "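Tetracycline-induced (1 μg/mL) stable hTRPA1 in HEK T-REx cells, Fluo-4 AM loaded (3 μM, 1 h, 37 °C) in HEPES buffer pH 7.4 with probenecid; Ca2+ read at 37 °C. Compound 0.01−100 μM; HC-030031 30 μM pretreated 3 min. Responses as % of 5 μM ionomycin or of 100 μM AITC; TREx cells without TRPA1 as control; n = 4−8.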"}, "[6]": {"target": "Transient receptor potential cation channel subfamily M member 8 (Mus musculus) (UniProt Q8R4D5)", "conditions": "Dorsal root ganglion, HEK T-REx, 100 uM", "remark": "listed apart in the source"}, "[7]": {"target": "Transient receptor potential cation channel subfamily M member 8 (Mus musculus) (UniProt Q8R4D5)", "conditions": "Dorsal root ganglion, HEK T-REx, 5 to 100 uM"}, "[8]": {"target": "T1, Transient receptor potential cation channel subfamily V member 2 (Homo sapiens)", "experiment": "Agonist activity at human TRPV2 expressed in HEK293T cells assessed as intracellular Ca2+ influx at 100 uM by Fluo-4 AM staining-based fluorescence analysis", "type": "cell-based", "conditions": "HEK-293T", "summary_of_the_method": "as §1"}, "[9]": {"target": "T3, Transient receptor potential cation channel subfamily A member 1", "experiment": "Antagonist activity at TRPA1 isolated from human W138 cells expressed in HEK293T cells assessed as AITC-induced intracellular Ca2+ influx at 100 uM by Fluo-4 AM staining-based fluorescence analysis", "type": "cell-based", "conditions": "HEK-293T"}},
  "note": "Calls of active or inactive are those of the source. The calls are words filed in the database; no cut-off is given here.",
  "data": [
    {"smiles": "CC[C@H]1C[C@@H]2CN3CCc4c([nH]c5ccc(OC)cc45)[C@](C(=O)OC)(C2)[C@H]13", "note": "[VOACANGINE]", "values": [
      {"measurement": "Activity", "setting": "[1]", "value": "inactive"},
      {"measurement": "Activity", "setting": "[2]", "value": "inactive"},
      {"measurement": "inhibition", "setting": "[3]", "value": "Active"},
      {"measurement": "Activity", "setting": "[4]", "value": "inactive"},
      {"measurement": "Activity", "setting": "[5]", "value": "inactive"},
      {"measurement": "inhibition", "setting": "[6]", "value": "Active"},
      {"measurement": "inhibition", "setting": "[7]", "value": "Active"},
      {"measurement": "Activity", "setting": "[8]", "value": "inactive"},
      {"measurement": "Activity", "setting": "[9]", "value": "inactive"}
    ]}
  ]
}
